Consider one compound from ChEMBL document CHEMBL3808357, “Discovery of N-(3-((1-Isonicotinoylpiperidin-4-yl)oxy)-4-methylphenyl)-3-(trifluoromethyl)benzamide (CHMFL-KIT-110) as a Selective, Potent, and Orally Available Type II c-KIT Kinase Inhibitor for Gastrointestinal Stromal Tumors (GISTs)” (J Med Chem, 2016).

Data set [1] addresses Mast/stem cell growth factor receptor Kit (Homo sapiens) (UniProt P10721). Nature of the data set: Inhibition of cKIT in human GISTT1 cells assessed as suppression of ERK phosphorylation at T202/Y204 up to 10 uM after 2 hrs by Western blot analysis. It is filed as cell-based.
The target is the same in data set [2]. As to the kind of experiment: Inhibition of cKIT in human GISTT1 cells assessed as suppression of S6K phosphorylation at T389 up to 10 uM after 2 hrs by Western blot analysis. It is filed as cell-based. On the technique in general: Immunoblotting shows a protein as a band on a membrane.
Data set [3] has the same target. Nature of the data set: Inhibition of cKIT in human GIST882 cells assessed as suppression of AKT phosphorylation at S473 up to 10 uM after 2 hrs by Western blot analysis. The data set is classed as cell-based.
For data set [4] the target is unchanged. As to the kind of experiment: Inhibition of cKIT autophosphorylation at Y703 in human GIST48B cells up to 10 uM after 2 hrs by Western blot analysis. The data set is classed as cell-based.
For data set [5] the target is unchanged. As to the kind of experiment: Inhibition of cKIT in human GIST48B cells assessed as suppression of AKT phosphorylation at S473 up to 10 uM after 2 hrs by Western blot analysis. The data set is classed as cell-based.
Data set [6] shares this target. Nature of the data set: Inhibition of cKIT in human GIST48B cells assessed as suppression of STAT5 phosphorylation at Y694 up to 10 uM after 2 hrs by Western blot analysis. The data set is classed as cell-based.
Data set [7] concerns the target Platelet-derived growth factor receptor alpha (Homo sapiens) (UniProt P16234). As to the kind of experiment: Inhibition of PDGFRalpha phosphorylation at Y849 in human GIST48B cells up to 10 uM after 2 hrs by Western blot analysis. It is filed as cell-based. The gist of the method: (§1)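 Cells were washed in cold PBS, lysed in RIPA and immunoblotted for phospho and total proteins, including pPDGFRα Y849/PDGFRβ Y857 and β-actin.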

Another data set has as its system GIST882. As to the kind of experiment: Induction of apoptosis in human GIST882 cells assessed as PARP cleavage up to 3 uM after 72 hrs by Western blot analysis. It is filed as functional, cell-based.
Data set [8] is described as follows: AUC(0 to t) in Sprague-Dawley rat plasma at 1 mg/kg, iv. The data set is classed as ADME, organism-based. Put shortly: (§2)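 Male Sprague-Dawley rats, 8 weeks old, fasted overnight, dosed iv or orally. Formulation was 5% DMSO/40% PEG400/55% saline at 1 mg/mL. Blood (~0.2 mL) was drawn from the jugular vein into heparin. Sampling: iv at 1 min to 8 h; oral at 5 min to 24 h. Plasma was separated by centrifugation at 2−8 °C and stored at −80 °C.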

Data set [9] can be described thus: AUC(0 to infinity) in Sprague-Dawley rat plasma at 10 mg/kg, po. Also on record: dose 10 mg/kg, time infinity, route oral. It is filed as ADME, organism-based. Put shortly:
as §2

Data set [10] in a line: MRT(0 to t) in Sprague-Dawley rat plasma at 1 mg/kg, iv. It is filed as ADME, organism-based. The gist of the method:
(§3)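 Male Sprague–Dawley rats, 8 weeks old, six in total, fasted overnight; compound dissolved in 5% DMSO/40% PEG400/55% saline (1 mg/mL dosing solution), given iv or orally. About 0.2 mL jugular blood taken with heparin at 1 min–8 h (iv) or 5 min–24 h (oral); plasma separated at 2–8 °C and stored at −80 °C before analysis.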

Data set [11] can be described thus: MRT(0 to t) in Sprague-Dawley rat plasma at 10 mg/kg, po. The data set is classed as ADME, organism-based. The gist of the method:
as §3

Data set [12] in a line: Tmax in Sprague-Dawley rat plasma at 10 mg/kg, po. It is filed as ADME, organism-based. Put shortly: as §3
The nature of data set [13]: Apparent clearance in Sprague-Dawley rat plasma at 10 mg/kg, po. The conditions noted are these: read-out: CL(app) (converted). It is filed as ADME, organism-based. Put shortly: as §2
In the next data set the test system is Mus musculus. Nature of the data set: Toxicity in nu/nu mouse xenografted with human GISTT1 cells assessed as body weight change at 25 to 100 mg/kg/day administered through oral gavage after 21 days. The data set is classed as organism-based. Conditions: in vivo, 504 h. The gist of the method: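 Female nu/nu mice, 6 weeks old, injected subcutaneously in the right flank with 5 million GIST-T1 cells in PBS/Matrigel 1:1. At tumor volume 100–200 mm³, randomized to groups of six; daily oral gavage of 25, 50 or 100 mg/kg/d or vehicle (0.5% methylcellulose/0.4% Tween80 in water). Body weight measured daily, normalized to initial weight; mean ± SEM.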
For orientation: Xenograft models place foreign cells or tissue in a host animal.

The target in data set [14] is T1, Platelet-derived growth factor receptor beta (Homo sapiens, UniProt P09619). Nature of the data set: Inhibition of PDGFRbeta phosphorylation at Y857 in human GISTT1 cells up to 10 uM after 2 hrs by Western blot analysis. The data set is classed as cell-based. The gist of the method: as §1
The target of data set [15] is Mast/stem cell growth factor receptor Kit (Homo sapiens) (UniProt P10721). Nature of the data set: Inhibition of human wild type partial length cKIT expressed in bacterial expression system assessed as residual activity at 1 uM by KinomeScan method. The gist of the method: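 KinomeScan competitive binding panel of 468 kinases and mutants, compound tested at 1 μM; read-out is percent activity remaining (binding relative to control).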

The target in data set [16] is Macrophage colony-stimulating factor 1 receptor (Homo sapiens, UniProt P07333). As to the kind of experiment: Inhibition of His-tagged recombinant human CSF1R expressed in baculovirus expression system after 1 hr by Z-lyte assay.
In data set [17] the target is Epithelial discoidin domain-containing receptor 1 (Homo sapiens, UniProt Q08345). As to the kind of experiment: Inhibition of GST-tagged human DDR1 expressed in baculovirus after 1 hr by Z-lyte assay.
For data set [18], the target named is T1, Platelet-derived growth factor receptor beta. Nature of the data set: Inhibition of N-terminal GST-tagged recombinant human PDGFRbeta (amino acids 557-end) expressed in baculovirus infected insect Sf9 cells using Poly(4:1 Glu, Tyr) peptide as substrate after 1 hr by promega ADP-glo assay. The gist of the method: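 ADP-Glo luminescence assay. PDGFRβ (10 ng/μL, 9 μL) with poly(Glu4,Tyr1) substrate (0.4 μg/μL) and 100 μM ATP, serially diluted inhibitor, 1 h at 37 °C. ADP-Glo reagent was added for 40 min, then detection reagent for 30 min. IC50 was taken from the dose−response fit.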
For orientation: ADP-Glo first removes unused ATP, then detects ADP through luciferase.

The subject of data set [19] is Mast/stem cell growth factor receptor Kit (Homo sapiens), P10721 [V559D,V654A]. As to the kind of experiment: Inhibition of Tel-fused cKIT V559D/V654A double mutant (unknown origin) transfected in mouse BAF3 cells assessed as decrease in cell proliferation after 72 hrs by celltiter-glo/CCK8 assay. The data set is classed as cell-based. Put shortly: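 Stable BaF3 lines made by retroviral transduction with mutagenized TEL-KIT MSCV vectors, puromycin selection 48 h, then gradual IL-3 withdrawal until IL-3-independent; grown in RPMI 1640 with 10% FBS. Cells at 1 to 3 × 10⁴ cells/mL exposed to a concentration series for 72 h; viability read by CellTiter-Glo luminescence or CCK-8 absorbance (450/655 nm); GI50 from triplicate testing.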

Data set [20] in a line: Antiproliferative activity against FLT3-ITD dependent human MOLM14 cells assessed as reduction in cell viability after 72 hrs by celltiter-glo/CCK8 assay. The data set is classed as functional. Conditions: MOLM-14, 72 h. The gist of the method: (§4)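 Cells were seeded at 1 to 3 × 10⁴ cells/mL with serial compound concentrations and incubated 72 h at 37 °C, 5% CO₂. Viability was read by CellTiter-Glo luminescence or CCK-8 absorbance (450/655 nm). GI50 values are from triplicate testing. GIST-T1 and CHO were grown in DMEM/10% FBS; GIST-882, GIST-48B and MV4-11 in IMDM/10% FBS; other lines in RPMI 1640/10% FBS.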

Data set [21] in a line: Antiproliferative activity against human Rec1 cells assessed as reduction in cell viability after 72 hrs by celltiter-glo/CCK8 assay. The data set is classed as functional. The conditions noted are these: Rec1, 72 h. Put shortly:
as §4

Data set [22] in a line: Antiproliferative activity against CHO cells assessed as reduction in cell viability after 72 hrs by celltiter-glo/CCK8 assay. It is filed as cell-based, Cricetulus griseus. The conditions noted are these: chinese hamster. The gist of the method:
as §4

Activity calls are given as the source filed them. The rule behind the calls is not given here.

Sequence of Mast/stem cell growth factor receptor Kit (Homo sapiens) (P10721 whole entry): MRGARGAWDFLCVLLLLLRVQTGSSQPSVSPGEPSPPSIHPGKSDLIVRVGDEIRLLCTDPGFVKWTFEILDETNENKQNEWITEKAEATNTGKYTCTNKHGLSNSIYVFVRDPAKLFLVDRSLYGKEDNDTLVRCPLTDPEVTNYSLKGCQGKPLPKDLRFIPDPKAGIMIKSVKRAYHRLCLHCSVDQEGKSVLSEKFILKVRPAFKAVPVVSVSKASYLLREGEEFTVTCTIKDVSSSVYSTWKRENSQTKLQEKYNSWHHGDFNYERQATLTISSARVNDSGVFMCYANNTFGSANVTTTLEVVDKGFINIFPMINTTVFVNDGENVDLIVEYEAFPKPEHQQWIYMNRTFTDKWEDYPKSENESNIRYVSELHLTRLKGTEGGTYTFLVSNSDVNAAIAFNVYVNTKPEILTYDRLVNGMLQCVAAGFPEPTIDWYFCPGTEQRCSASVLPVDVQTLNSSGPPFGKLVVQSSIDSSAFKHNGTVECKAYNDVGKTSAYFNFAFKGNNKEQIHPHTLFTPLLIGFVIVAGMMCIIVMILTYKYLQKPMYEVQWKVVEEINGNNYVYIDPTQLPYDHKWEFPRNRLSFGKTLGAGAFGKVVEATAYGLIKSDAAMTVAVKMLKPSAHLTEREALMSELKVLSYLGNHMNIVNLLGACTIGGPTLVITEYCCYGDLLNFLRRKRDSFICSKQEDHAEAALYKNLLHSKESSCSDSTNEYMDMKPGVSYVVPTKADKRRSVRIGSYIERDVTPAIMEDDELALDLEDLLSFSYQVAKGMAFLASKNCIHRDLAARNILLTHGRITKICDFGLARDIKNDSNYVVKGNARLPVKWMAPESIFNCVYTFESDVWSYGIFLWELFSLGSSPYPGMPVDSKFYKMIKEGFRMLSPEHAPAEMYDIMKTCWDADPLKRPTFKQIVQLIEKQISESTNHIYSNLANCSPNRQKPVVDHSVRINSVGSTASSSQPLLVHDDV
T1 sequence (P09619 whole entry): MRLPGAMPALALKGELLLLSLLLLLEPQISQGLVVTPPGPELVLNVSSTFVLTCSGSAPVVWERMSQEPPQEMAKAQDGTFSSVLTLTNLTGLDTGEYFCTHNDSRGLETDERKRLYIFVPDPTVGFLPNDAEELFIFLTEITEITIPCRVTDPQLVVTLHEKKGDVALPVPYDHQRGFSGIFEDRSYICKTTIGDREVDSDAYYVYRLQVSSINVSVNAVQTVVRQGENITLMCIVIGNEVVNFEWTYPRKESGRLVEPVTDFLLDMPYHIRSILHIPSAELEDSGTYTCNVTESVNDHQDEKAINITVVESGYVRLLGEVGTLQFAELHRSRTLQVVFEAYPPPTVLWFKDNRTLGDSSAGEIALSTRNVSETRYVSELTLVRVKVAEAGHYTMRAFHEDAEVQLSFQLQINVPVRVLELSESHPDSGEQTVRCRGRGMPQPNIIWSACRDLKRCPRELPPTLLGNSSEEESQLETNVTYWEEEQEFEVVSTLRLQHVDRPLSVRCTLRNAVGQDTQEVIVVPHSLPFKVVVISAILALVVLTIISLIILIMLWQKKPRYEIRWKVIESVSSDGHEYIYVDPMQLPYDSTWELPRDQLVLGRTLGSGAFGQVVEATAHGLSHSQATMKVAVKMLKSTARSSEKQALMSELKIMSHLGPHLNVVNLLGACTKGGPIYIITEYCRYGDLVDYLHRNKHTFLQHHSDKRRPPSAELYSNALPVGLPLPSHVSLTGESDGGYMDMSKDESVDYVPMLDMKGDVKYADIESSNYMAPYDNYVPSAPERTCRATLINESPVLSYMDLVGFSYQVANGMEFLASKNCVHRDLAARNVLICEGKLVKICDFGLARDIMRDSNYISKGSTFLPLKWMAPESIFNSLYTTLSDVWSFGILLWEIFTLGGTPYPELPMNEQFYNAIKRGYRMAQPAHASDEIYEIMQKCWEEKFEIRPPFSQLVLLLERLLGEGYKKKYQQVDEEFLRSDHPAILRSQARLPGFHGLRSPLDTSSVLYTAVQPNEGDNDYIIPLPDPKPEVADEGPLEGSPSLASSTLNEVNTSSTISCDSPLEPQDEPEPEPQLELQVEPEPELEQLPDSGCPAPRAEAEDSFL
Sequence of Epithelial discoidin domain-containing receptor 1 (Q08345 whole entry, the tested form may be a part): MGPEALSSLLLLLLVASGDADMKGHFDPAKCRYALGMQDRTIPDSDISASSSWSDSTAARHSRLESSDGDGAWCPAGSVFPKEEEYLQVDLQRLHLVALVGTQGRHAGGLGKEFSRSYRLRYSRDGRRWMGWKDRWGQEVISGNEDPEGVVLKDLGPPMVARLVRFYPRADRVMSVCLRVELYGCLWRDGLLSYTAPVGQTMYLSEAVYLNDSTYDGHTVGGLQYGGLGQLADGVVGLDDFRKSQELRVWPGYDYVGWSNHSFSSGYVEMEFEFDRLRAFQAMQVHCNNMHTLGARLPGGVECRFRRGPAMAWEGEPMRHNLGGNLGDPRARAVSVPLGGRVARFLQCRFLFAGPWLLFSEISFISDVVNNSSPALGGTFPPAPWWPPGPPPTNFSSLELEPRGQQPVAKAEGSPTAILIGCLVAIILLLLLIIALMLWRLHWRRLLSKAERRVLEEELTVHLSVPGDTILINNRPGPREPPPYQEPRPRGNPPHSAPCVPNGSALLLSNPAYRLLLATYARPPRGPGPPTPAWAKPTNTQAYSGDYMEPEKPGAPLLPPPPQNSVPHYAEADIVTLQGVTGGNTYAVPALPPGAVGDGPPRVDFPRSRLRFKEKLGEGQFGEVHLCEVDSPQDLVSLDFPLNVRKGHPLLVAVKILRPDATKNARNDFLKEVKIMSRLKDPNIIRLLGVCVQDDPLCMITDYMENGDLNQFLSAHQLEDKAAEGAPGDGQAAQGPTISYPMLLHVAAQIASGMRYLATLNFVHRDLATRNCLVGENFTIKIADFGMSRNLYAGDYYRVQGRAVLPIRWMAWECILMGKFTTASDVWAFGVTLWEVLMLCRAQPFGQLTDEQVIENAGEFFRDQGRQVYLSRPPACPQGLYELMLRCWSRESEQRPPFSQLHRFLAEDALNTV
Sequence of Mast/stem cell growth factor receptor Kit (Homo sapiens), P10721 [V559D,V654A] (P10721 whole entry V559D/V654A, the tested form may be a part): as the sequence (P10721 whole entry) above, with V559D, V654A counted along it
Sequence of Platelet-derived growth factor receptor alpha (Homo sapiens) (P16234 whole entry): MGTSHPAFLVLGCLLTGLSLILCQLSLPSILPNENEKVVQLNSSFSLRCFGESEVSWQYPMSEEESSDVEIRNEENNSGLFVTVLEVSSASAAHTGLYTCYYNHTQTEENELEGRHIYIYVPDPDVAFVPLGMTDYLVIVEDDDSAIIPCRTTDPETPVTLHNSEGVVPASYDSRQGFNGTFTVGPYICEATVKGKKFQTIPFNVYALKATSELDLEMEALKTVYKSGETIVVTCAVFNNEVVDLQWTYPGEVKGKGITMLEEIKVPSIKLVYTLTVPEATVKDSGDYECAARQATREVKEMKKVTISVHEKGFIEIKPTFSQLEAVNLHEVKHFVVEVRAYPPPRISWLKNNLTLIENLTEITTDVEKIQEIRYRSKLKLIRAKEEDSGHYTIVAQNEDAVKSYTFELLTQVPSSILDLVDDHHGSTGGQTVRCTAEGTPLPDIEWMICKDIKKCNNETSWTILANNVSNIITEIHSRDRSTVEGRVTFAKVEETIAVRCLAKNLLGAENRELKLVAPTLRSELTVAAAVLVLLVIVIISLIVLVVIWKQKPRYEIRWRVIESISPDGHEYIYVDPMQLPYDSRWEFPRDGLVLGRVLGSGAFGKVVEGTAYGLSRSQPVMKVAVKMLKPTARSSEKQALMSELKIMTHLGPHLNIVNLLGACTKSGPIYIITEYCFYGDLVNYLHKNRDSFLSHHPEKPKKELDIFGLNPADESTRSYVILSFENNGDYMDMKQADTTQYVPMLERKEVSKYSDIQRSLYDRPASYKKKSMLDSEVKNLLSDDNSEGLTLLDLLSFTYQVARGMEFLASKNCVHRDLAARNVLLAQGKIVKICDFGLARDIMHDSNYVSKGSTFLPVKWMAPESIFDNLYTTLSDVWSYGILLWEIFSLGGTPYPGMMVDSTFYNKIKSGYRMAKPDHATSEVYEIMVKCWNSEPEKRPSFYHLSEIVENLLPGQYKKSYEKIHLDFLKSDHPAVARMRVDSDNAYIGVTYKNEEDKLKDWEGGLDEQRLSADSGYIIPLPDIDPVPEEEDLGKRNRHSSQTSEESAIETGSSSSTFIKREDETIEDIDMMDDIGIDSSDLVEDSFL
Sequence of Macrophage colony-stimulating factor 1 receptor (P07333 whole entry, the tested form may be a part): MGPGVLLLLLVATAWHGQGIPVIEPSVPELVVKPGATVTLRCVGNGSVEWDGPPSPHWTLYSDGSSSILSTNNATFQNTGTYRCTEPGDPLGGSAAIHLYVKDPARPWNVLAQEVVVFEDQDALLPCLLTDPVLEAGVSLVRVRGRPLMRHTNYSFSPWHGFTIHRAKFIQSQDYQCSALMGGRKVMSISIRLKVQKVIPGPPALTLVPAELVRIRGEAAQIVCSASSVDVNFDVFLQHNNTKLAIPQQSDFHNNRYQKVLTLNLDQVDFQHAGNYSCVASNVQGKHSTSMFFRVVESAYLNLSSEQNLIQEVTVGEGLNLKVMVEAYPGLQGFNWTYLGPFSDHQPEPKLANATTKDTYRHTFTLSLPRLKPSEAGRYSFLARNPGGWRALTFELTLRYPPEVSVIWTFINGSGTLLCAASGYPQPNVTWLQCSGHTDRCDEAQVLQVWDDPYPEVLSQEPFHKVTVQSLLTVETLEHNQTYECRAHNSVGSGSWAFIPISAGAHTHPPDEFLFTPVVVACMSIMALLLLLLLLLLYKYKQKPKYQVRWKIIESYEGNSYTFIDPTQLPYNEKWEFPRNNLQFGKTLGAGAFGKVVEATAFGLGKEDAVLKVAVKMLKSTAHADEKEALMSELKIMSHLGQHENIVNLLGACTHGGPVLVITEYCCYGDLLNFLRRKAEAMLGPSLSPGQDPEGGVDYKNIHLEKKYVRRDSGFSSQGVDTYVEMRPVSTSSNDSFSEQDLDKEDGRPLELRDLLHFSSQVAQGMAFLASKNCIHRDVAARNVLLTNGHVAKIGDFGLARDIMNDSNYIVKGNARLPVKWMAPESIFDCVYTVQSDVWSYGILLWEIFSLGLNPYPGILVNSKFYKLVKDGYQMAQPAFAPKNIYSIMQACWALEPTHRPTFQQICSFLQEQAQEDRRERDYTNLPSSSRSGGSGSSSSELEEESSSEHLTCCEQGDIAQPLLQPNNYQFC

One may read the AUC(0-t) as exposure summed from dosing to a finite time, without extrapolation to infinity. Read a high AUC(0-t) as high exposure. Broadly, the AUC(0-inf) is total exposure, with the tail of the curve extrapolated. Low readings indicate less exposure, high ones more exposure. The MRT last is a mean duration of stay, worked out from the concentration-time curve. One may read the Tmax as the time at which the peak concentration occurs. The term IC50 denotes the concentration needed to halve the response being measured. By GI50 is commonly meant the concentration that inhibits growth by half. Consider `Cc1ccc(NC(=O)c2cccc(C(F)(F)F)c2)cc1OC1CCN(C(=O)c2ccncc2)CC1`, for which the inhibition entry in data set [1], in data set [2], in [3], in data set [4], in [6] and in data set [7] was “Active” in each case. For the same compound, the inhibition entry in [14] was “Active”. In addition, the inhibition entry in data set [5] is “inactive”. Also, the result in the data set with GIST882 was Active. The compound also displayed an AUC(0-t) in data set [8] of 198 ng·h/mL. In data set [9], this compound registered an AUC(0-inf) of 780 ng·h/mL. In addition, the MRT last in data set [10] came out at 29 min; in data set [11], 288 min. In addition, in data set [12], the Tmax is 30 min. For the same compound, in data set [13], the CL/F is 215 mL/min/kg. The Activity result is “Non-toxic” in the data set on Mus musculus and 0.45% in data set [15]. Moreover, the IC50 in data set [16] worked out at 133 nM; in [17], 126 nM; in data set [18], 120 nM. Further, the GI50 in data set [19] is 1050 nM; in data set [20] it was > 10000 nM; in [21] it was > 10000 nM. For the same compound, the GI50 at 72 h in [22] is > 10000 nM.
